Activity calls are given as the source filed them. The rule behind the calls is not given here.
How the values were obtained:
HCT-116 = test: Antiproliferative activity against human HCT116 cells after 72 hrs by MTT assay; type: functional, cell-based
ZR-75-30 = test: Antiproliferative activity against human ZR-7530 cells after 72 hrs by MTT assay; type: functional, cell-based
A549 = test: Antiproliferative activity against human A549 cells after 72 hrs by MTT assay; type: functional, cell-based
[1] = molecular target: T1, DNA topoisomerase 1 (Homo sapiens) (UniProt P11387); test: Inhibition of DNA topoisomerase 1 (unknown origin) assessed as reduction in supercoiled pBR322 plasmid DNA relaxation at 100 uM after 15 mins by ethidium bromide staining based agarose gel electrophoresis
T1 sequence (whole entry): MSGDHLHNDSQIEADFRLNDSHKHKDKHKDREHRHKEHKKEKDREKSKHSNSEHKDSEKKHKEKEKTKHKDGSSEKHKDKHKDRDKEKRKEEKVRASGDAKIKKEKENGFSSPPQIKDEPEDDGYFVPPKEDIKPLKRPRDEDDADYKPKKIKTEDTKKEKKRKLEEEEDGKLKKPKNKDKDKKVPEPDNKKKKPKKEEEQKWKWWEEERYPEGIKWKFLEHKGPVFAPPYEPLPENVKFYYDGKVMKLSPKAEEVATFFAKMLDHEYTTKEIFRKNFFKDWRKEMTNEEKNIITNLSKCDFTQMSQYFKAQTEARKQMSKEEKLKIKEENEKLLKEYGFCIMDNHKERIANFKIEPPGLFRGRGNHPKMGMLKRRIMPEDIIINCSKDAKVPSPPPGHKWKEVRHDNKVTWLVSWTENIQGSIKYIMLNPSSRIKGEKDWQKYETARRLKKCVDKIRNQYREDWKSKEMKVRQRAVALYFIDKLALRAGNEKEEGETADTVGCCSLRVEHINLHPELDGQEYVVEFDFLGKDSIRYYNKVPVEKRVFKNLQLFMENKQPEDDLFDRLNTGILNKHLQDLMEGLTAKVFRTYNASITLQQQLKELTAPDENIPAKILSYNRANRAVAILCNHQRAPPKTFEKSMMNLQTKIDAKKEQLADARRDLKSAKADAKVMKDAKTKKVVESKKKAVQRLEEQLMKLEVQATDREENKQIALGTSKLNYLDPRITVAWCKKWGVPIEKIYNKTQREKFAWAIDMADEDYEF
Outline: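 Supercoiled pBR322 plasmid incubated with Top1, with or without compound at 1, 10 and 100 µM. Relaxation inhibition read from agarose gel bands.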

[2] = molecular target: T1, DNA topoisomerase 1 (Homo sapiens); test: Inhibition of DNA topoisomerase-1 (unknown origin) mediated DNA relaxation assessed as DNA intercalation at 100 uM using supercoiled pBR322 plasmid DNA as substrate after 60 mins by ethidium bromide staining based agarose gel electrophoresis
Outline: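 Unwinding assay with excess Top1 acting on supercoiled pBR322 in the presence of compound at 100 µM. Ethidium bromide at 1 µg/mL used as intercalator reference. Compound removed by phenol extraction after relaxation. Nicked, relaxed and supercoiled forms resolved on gel.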

| IC50 (HCT-116; Homo sapiens, HCT-116, 72 h) [µM] | IC50 (A549; Homo sapiens, A549, 72 h) [µM] | inhibition [1] | inhibition [2] | Compound | IC50 (ZR-75-30; Homo sapiens, ZR-75-30, 72 h) [µM] | IC50 (HCT-116; hct-116) [µM] | IC50 (ZR-75-30; zr-75-30) [µM] | IC50 (A549; a549) [µM] |
| --- | --- | --- | --- | --- | --- | --- | --- | --- |
| > 100 | > 100 | – | – | COc1ccc(Sc2cc3c(c4nsnc24)C(=O)c2ccccc2C3=O)cc1 | > 100 | – | – | – |
| > 100 | > 100 | – | – | O=C1c2ccccc2C(=O)c2c1cc(SCc1ccccc1)c1nsnc21 | > 100 | – | – | – |
| > 100 | > 100 | – | – | O=C1c2ccccc2C(=O)c2c1cc(Sc1ccc(Cl)cc1)c1nsnc21 | > 100 | – | – | – |
| 78 | > 100 | – | – | Cc1cccc(S(=O)(=O)c2cc3c(c4nsnc24)C(=O)c2ccccc2C3=O)c1 | > 100 | – | – | – |
| > 100 | > 100 | – | – | O=C1c2ccccc2C(=O)c2c1cc(Sc1cccc(Cl)c1)c1nsnc21 | > 100 | – | – | – |
| > 100 | > 100 | – | – | O=C1c2ccccc2C(=O)c2c1cc(Sc1nc3ccccc3s1)c1nsnc21 | > 100 | – | – | – |
| 26 | > 100 | – | – | Cc1ccc(Sc2cc3c(c4nsnc24)C(=O)c2ccccc2C3=O)cc1 | 22 | – | – | – |
| > 100 | > 100 | – | – | O=C1c2ccccc2C(=O)c2c1cc(Sc1ccccc1)c1nsnc21 | > 100 | – | – | – |
| > 50 | > 50 | – | – | CCOc1cccc(Sc2cc3c(c4nsnc24)C(=O)c2ccccc2C3=O)c1 | > 50 | – | – | – |
| > 100 | > 100 | Active | inactive | O=C1c2ccccc2C(=O)c2c1cc(Sc1cccs1)c1nsnc21 | > 100 | – | – | – |
| > 100 | > 100 | Active | – | O=C1c2ccccc2C(=O)c2c1cc(SCc1ccccc1Cl)c1nsnc21 | > 100 | – | – | – |
| 9.8 | > 50 | – | – | O=C1c2ccccc2C(=O)c2c1cc(Sc1ccc(F)cc1)c1nsnc21 | 20 | – | – | – |
| > 100 | > 100 | – | – | CC(C)(C)c1ccc(Sc2cc3c(c4nsnc24)C(=O)c2ccccc2C3=O)cc1 | > 100 | – | – | – |
| > 100 | > 100 | – | – | O=C1c2ccccc2C(=O)c2c1cc(NCc1ccc(Cl)cc1)c1nsnc21 | > 100 | – | – | – |
| > 50 | > 50 | – | – | O=C1c2ccccc2C(=O)c2c1cc(Sc1cccc(F)c1)c1nsnc21 | > 50 | – | – | – |
| > 100 | > 100 | – | – | CC(C)c1ccc(Sc2cc3c(c4nsnc24)C(=O)c2ccccc2C3=O)cc1 | > 100 | – | – | – |
| 21 | > 100 | – | – | Cc1cccc(Sc2cc3c(c4nsnc24)C(=O)c2ccccc2C3=O)c1 | 49 | – | – | – |
| > 100 | > 100 | Active | – | O=C1c2ccccc2C(=O)c2c1cc(Sc1ccc3ccccc3c1)c1nsnc21 | > 100 | – | – | – |
| > 100 | > 100 | – | – | O=C1c2ccccc2C(=O)c2c1cc(Sc1ccc(Br)cc1)c1nsnc21 | > 100 | – | – | – |

Further lines, the compound ahead of its results:

| Compound | IC50 (HCT-116; Homo sapiens, HCT-116, 72 h) [µM] | IC50 (A549; Homo sapiens, A549, 72 h) [µM] | inhibition [1] | inhibition [2] | IC50 (ZR-75-30; Homo sapiens, ZR-75-30, 72 h) [µM] | IC50 (HCT-116; hct-116) [µM] | IC50 (ZR-75-30; zr-75-30) [µM] | IC50 (A549; a549) [µM] |
| --- | --- | --- | --- | --- | --- | --- | --- | --- |
| CC(C)(C)c1ccc(S(=O)(=O)c2cc3c(c4nsnc24)C(=O)c2ccccc2C3=O)cc1 | 34 | > 50 | – | – | > 50 | – | – | – |
| O=C1c2ccccc2C(=O)c2c1cc(S(=O)(=O)c1ccccc1)c1nsnc21 | 35 | > 100 | – | – | > 100 | – | – | – |
| O=C1c2ccccc2C(=O)c2c1cc(S(=O)(=O)c1ccc(F)cc1)c1nsnc21 | 23 | > 100 | – | – | 36 | – | – | – |
| O=C1c2ccccc2C(=O)c2c1cc(S(=O)(=O)c1cccc(F)c1)c1nsnc21 | 24 | > 100 | – | – | > 100 | – | – | – |
| CCCNc1cc2c(c3nsnc13)C(=O)c1ccccc1C2=O | > 100 | > 100 | – | – | > 100 | – | – | – |
| O=C1c2ccccc2C(=O)c2c1cc(NCc1ccc(C(F)(F)F)cc1)c1nsnc21 | 72 | > 100 | – | – | 98 | – | – | – |
| O=C1c2ccccc2C(=O)c2c1cc(N1CCCCC1)c1nsnc21 | > 100 | > 100 | – | – | 8.1 | – | – | – |
| O=C1c2ccccc2C(=O)c2c1cc(S(=O)(=O)c1nc3ccccc3s1)c1nsnc21 | > 100 | > 100 | – | – | > 100 | – | – | – |
| CC[C@@]1(O)C(=O)OCc2c1cc1n(c2=O)Cc2cc3ccccc3nc2-1 [CAMPTOTHECIN] | 0.12 | – | – | – | 0.24 | – | – | – |
| O=C1c2ccccc2C(=O)c2c1cc(N1CCN(c3ccccn3)CC1)c1nsnc21 | > 100 | > 100 | – | – | > 100 | – | – | – |
| O=C1c2ccccc2C(=O)c2c1cc(NCc1ccccc1)c1nsnc21 | 1.9 | 4 | – | – | 4.5 | – | – | – |
| O=C1c2ccccc2C(=O)c2c1cc(S(=O)(=O)Cc1ccccc1)c1nsnc21 | 68 | > 100 | – | – | > 100 | – | – | – |
| CC(C)c1ccc(S(=O)(=O)c2cc3c(c4nsnc24)C(=O)c2ccccc2C3=O)cc1 | 27 | > 100 | – | – | 83 | – | – | – |
| CCCCCCCCNc1cc2c(c3nsnc13)C(=O)c1ccccc1C2=O | 54 | 31 | – | – | 22 | – | – | – |
| O=C1c2ccccc2C(=O)c2c1cc(NCc1cccnc1)c1nsnc21 | 87 | > 100 | – | – | 12 | – | – | – |
| O=C1c2ccccc2C(=O)c2c1cc(N1CCN(Cc3ccccc3)CC1)c1nsnc21 | > 100 | > 100 | – | – | > 100 | – | – | – |
| O=C1c2ccccc2C(=O)c2c1cc(S(=O)(=O)c1ccc(Br)cc1)c1nsnc21 | 18 | 97 | – | – | 94 | – | – | – |
| CC(C)CNc1cc2c(c3nsnc13)C(=O)c1ccccc1C2=O | – | – | Active | – | – | 6.3 | 3.1 | > 100 |

| Compound | IC50 (HCT-116; Homo sapiens, HCT-116, 72 h) [µM] | IC50 (A549; Homo sapiens, A549, 72 h) [µM] | inhibition [1] | inhibition [2] | IC50 (ZR-75-30; Homo sapiens, ZR-75-30, 72 h) [µM] | IC50 (HCT-116; hct-116) [µM] | IC50 (ZR-75-30; zr-75-30) [µM] | IC50 (A549; a549) [µM] |
| --- | --- | --- | --- | --- | --- | --- | --- | --- |
| CCOc1cccc(S(=O)(=O)c2cc3c(c4nsnc24)C(=O)c2ccccc2C3=O)c1 | > 100 | > 100 | – | – | > 100 | – | – | – |
| O=C1c2ccccc2C(=O)c2c1cc(S(=O)(=O)c1ccc3ccccc3c1)c1nsnc21 | 6.7 | > 100 | Active | – | 23 | – | – | – |
| CCC(C)Nc1cc2c(c3nsnc13)C(=O)c1ccccc1C2=O (stereo unspecified) | 58 | > 100 | – | – | > 100 | – | – | – |
| CCc1c2c(nc3ccc(OC(=O)N4CCC(N5CCCCC5)CC4)cc13)-c1cc3c(c(=O)n1C2)COC(=O)[C@]3(O)CC [IRINOTECAN] | 6.3 | – | – | – | 18 | – | – | – |
| CN1CCN(c2cc3c(c4nsnc24)C(=O)c2ccccc2C3=O)CC1 | 3.3 | 14 | Active | – | 2.7 | – | – | – |
| CC(C)(C)OC(=O)N1CCN(c2cc3c(c4nsnc24)C(=O)c2ccccc2C3=O)CC1 | > 100 | > 100 | – | – | > 100 | – | – | – |
| O=C1c2ccccc2C(=O)c2c1cc(S(=O)(=O)c1cccc(Cl)c1)c1nsnc21 | > 100 | > 100 | – | – | > 100 | – | – | – |
| O=C1c2ccccc2C(=O)c2c1cc(S(=O)(=O)c1ccc(Cl)cc1)c1nsnc21 | 15 | > 100 | – | – | > 100 | – | – | – |
| COc1ccc(S(=O)(=O)c2cc3c(c4nsnc24)C(=O)c2ccccc2C3=O)cc1 | > 50 | > 50 | – | – | > 50 | – | – | – |
| CC(C)Nc1cc2c(c3nsnc13)C(=O)c1ccccc1C2=O | 7 | 6.7 | Active | – | 3 | – | – | – |
| O=C1c2ccccc2C(=O)c2c1cc(N1CCCC1)c1nsnc21 | 68 | > 100 | – | – | 45 | – | – | – |
| CCOc1ccc(Nc2cc3c(c4nsnc24)C(=O)c2ccccc2C3=O)cc1 | 100 | > 100 | – | – | 91 | – | – | – |
| O=C1c2ccccc2C(=O)c2c1cc(S(=O)(=O)Cc1ccccc1Cl)c1nsnc21 | 11 | > 100 | Active | – | > 100 | – | – | – |
| O=C1c2ccccc2C(=O)c2c1cc(S(=O)(=O)c1cccs1)c1nsnc21 | 1.5 | > 100 | Active | inactive | 24 | – | – | – |
| O=C1c2ccccc2C(=O)c2c1cc(NC1CCCCC1)c1nsnc21 | 5.1 | 3.8 | – | – | 4.1 | – | – | – |
| CCCCCCNc1cc2c(c3nsnc13)C(=O)c1ccccc1C2=O | 50 | > 100 | – | – | 47 | – | – | – |
| CCCCCCCNc1cc2c(c3nsnc13)C(=O)c1ccccc1C2=O | 34 | 44 | – | – | 12 | – | – | – |

— ChEMBL document CHEMBL4014301, “Design, synthesis and evaluation of 4-substituted anthra[2,1-c][1,2,5]thiadiazole-6,11-dione derivatives as novel non-camptothecin topoisomerase I inhibitors” (Bioorg Med Chem Lett, 2017)
